Two molecules from ChEMBL document CHEMBL4052624, “Metallo-β-lactamase inhibitors by bioisosteric replacement: Preparation, activity and binding” (Eur J Med Chem, 2017) can be followed below.

The target in series [1] is T1, Beta-lactamase VIM-2 (Pseudomonas aeruginosa, UniProt Q9K2N0). Nature of the series: Inhibition of Pseudomonas aeruginosa 301-5473 6His-tagged VIM-2 (V27 to E268 residues) expressed in Escherichia coli BL21 Star(DE3) pLysS using nitrocefin as substrate preincubated for 5 mins followed by substrate addition by spectrophotometric analysis. The method in brief: (§1)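 Purified VIM-2 and GIM-1 were each used at 10 nM in 50 mM HEPES pH 7.2 with ZnCl₂ and BSA. Each enzyme was preincubated with inhibitor at 25 °C for 5 min, using sixteen concentrations in a 2-fold series. Nitrocefin was then added and the absorbance rise at 482 nm was read. Initial velocities, measured in triplicate, were fitted to log[inhibitor] vs response curves to give IC50. Line 3 is the ratio of the two IC50s.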

For series [2], the target named is GIM-1 protein (Pseudomonas aeruginosa, UniProt Q704V1). Nature of the series: Inhibition of Pseudomonas aeruginosa 6His-tagged GIM-1 (Q19 to D250 residues) expressed in Escherichia coli BL21 Star(DE3) pLysS using nitrocefin as substrate preincubated for 5 mins followed by substrate addition by spectrophotometric analysis. As to conditions: read-out: IC50. Summed up: (§2)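 His-tagged enzyme, TEV-cleaved, ~95% pure by SDS-PAGE. 10 nM enzyme with 16 inhibitor concentrations in a 2-fold series, in 50 mM HEPES pH 7.2 with ZnCl2 and BSA, preincubated 5 min at 25 °C. Then 100 µM substrate added: imipenem for NDM-1 read at 260 nm, nitrocefin for GIM-1 read at 482 nm. Initial rates in triplicate, fitted to a log[inhibitor] dose–response curve for IC50.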

The nature of series [3]: Inhibition of Klebsiella pneumoniae 6His-tagged NDM1 (G36 to R280 residues) expressed in Escherichia coli BL21 Star(DE3) pLysS using imipenem as substrate preincubated for 5 mins followed by substrate addition by spectrophotometric analysis. As to conditions: read-out: IC50. Summed up:
as §2

Series [4] deals with Beta-lactamase VIM-2 (Pseudomonas aeruginosa) (UniProt Q9K2N0). Nature of the series: Inhibition of Pseudomonas aeruginosa 301-5473 VIM-2 expressed in Escherichia coli SNO3 whole cells using nitrocefin as substrate at 250 uM preincubated for 20 mins followed by substrate addition measured every min up to 60 mins by spectrophotometric analysis relative to control. Summed up: (§3)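 β-lactamase-negative E. coli SNO3 carrying blaVIM-2, blaGIM-1 or blaNDM-1 in pET26b(+). Hydrolysis of the reporter substrate followed as the initial slope over up to 60 min. Percent inhibition calculated from slopes relative to a no-inhibitor control; EDTA used as positive control.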

Series [5] deals with GIM-1 protein (Pseudomonas aeruginosa) (UniProt Q704V1). In words: Inhibition of Pseudomonas aeruginosa GIM-1 expressed in Escherichia coli SNO3 whole cells using nitrocefin as substrate at 250 uM preincubated for 20 mins followed by substrate addition measured every min up to 60 mins by spectrophotometric analysis relative to control. The method in brief: as §3
Series [6] deals with Klebsiella pneumoniae. Nature of the series: Inhibition of Klebsiella pneumoniae NDM1 expressed in Escherichia coli SNO3 whole cells using imipenem as substrate at 250 uM preincubated for 20 mins followed by substrate addition measured every min up to 60 mins by spectrophotometric analysis relative to control. Summed up: as §3
Series [7] has as its target Beta-lactamase VIM-2 (Pseudomonas aeruginosa) (UniProt Q9K2N0). In words: Inhibition of VIM-2 in Pseudomonas aeruginosa K34-7 assessed as potentiation of meropenem-induced antimicrobial activity by measuring meropenem MIC at 125 uM after 20 hrs (reference value: 32 to 64 mg/L).
The test system of series [8] is Klebsiella pneumoniae. In words: Inhibition of NDM-1 in Klebsiella pneumoniae K66-45 assessed as potentiation of meropenem-induced antimicrobial activity by measuring meropenem MIC at 125 uM after 20 hrs (reference value: 32 to 64 mg/L).
In series [9] the test system is Pseudomonas aeruginosa. In words: Growth inhibition of Pseudomonas aeruginosa K34-7 after 20 hrs.
The test system of series [10] is Klebsiella pneumoniae. In words: Growth inhibition of Klebsiella pneumoniae K66-45 after 20 hrs.
Series [11] relates to Escherichia coli. Nature of the series: Inhibition of VIM-29 in Escherichia coli 50639799 assessed as potentiation of meropenem-induced antimicrobial activity by measuring meropenem MIC at 125 uM after 20 hrs (reference value: 8 to 32 mg/L).
In series [12] the test system is Pseudomonas aeruginosa. In words: Selectivity ratio of IC50 for Pseudomonas aeruginosa 301-5473 6His-tagged VIM-2 (V27 to E268 residues) expressed in Escherichia coli BL21 Star(DE3) pLysS to IC50 for Pseudomonas aeruginosa 6His-tagged GIM-1 (Q19 to D250 residues) expressed in Escherichia coli BL21 Star(DE3) pLysS. The method in brief: as §1
For series [13], the target named is T1, Beta-lactamase VIM-2. Nature of the series: Inhibition of Pseudomonas aeruginosa VIM-2 expressed in Escherichia coli NCB326-1B2 using nitrocefin as substrate after 5 mins by spectrophotometric analysis.

Chain of GIM-1 protein (Q704V1 whole entry, the tested form may be a part): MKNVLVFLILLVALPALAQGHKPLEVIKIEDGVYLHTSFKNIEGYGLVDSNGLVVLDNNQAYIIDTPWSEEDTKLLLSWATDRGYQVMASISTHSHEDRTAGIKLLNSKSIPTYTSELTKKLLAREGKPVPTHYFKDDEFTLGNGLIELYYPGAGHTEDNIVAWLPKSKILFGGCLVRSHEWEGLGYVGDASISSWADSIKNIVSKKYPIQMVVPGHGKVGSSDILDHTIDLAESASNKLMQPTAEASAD
Chain of GIM-1 protein (Pseudomonas aeruginosa) (Q704V1 as listed by the source): as the sequence (Q704V1 whole entry, the tested form may be a part) above

For the molecule `CCOP(=O)(OCC)C(CS)CCc1ccccc1` (stereo not given), the IC50 came to 890 nM in series [1], 180 nM in series [2] and 2200 nM in series [3]. Moreover, the inhibition in series [4] came to 78%; in series [5], 64%; in series [6], 33%. Besides, the MIC in [7] is 32 µg/mL; in [8], 32 µg/mL; in series [9], > 500 µg/mL; in [10], > 500 µg/mL; in series [11], 8 µg/mL. In series [12], the Ratio IC50 amounted to 5.
In the case of `O=C(O)C(CS)CCCCc1ccccc1` (stereo not given), the figures for the half-maximal inhibitory concentration (IC50) in [1], in series [3] and in series [13] were 2900 nM, 56000 nM and 1100 nM, respectively.
